Consider 13 molecules from ChEMBL document CHEMBL2062476, “One pot efficient diversity oriented synthesis of polyfunctional styryl thiazolopyrimidines and their bio-evaluation as antimalarial and anti-HIV agents” (Eur J Med Chem, 2012).

Data set [1] is described as follows: Selectivity index, ratio of CC50 for african green monkey Vero C1008 cells to IC50 for chloroquine resistant Plasmodium falciparum K1. The format is functional. The method in brief: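 Vero C1008 cells grown in MEM with 15% FBS. Seeded at 1 × 10^5 cells/mL, left to adhere overnight, then exposed to serial compound dilutions for 72 h. Viability read by resazurin fluorescence after 4 h and CC50 derived. SI = CC50 / IC50 against K1, with IC50 from the 72 h SYBR green parasite assay.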

Data set [2] has as its system Plasmodium falciparum. Put plainly: Antimalarial activity against chloroquine sensitive Plasmodium falciparum 3D7 infected in RBCs incubated for 72 hrs by SYBRgreen dye based fluorometric assay. The format is functional, organism-based. The conditions noted are these: 3D7, 72 h. An outline of the steps:
(§1)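 Parasites kept in RPMI-1640 (HEPES) with 0.5% AlbuMaxII, 0.2% glucose, 0.2% NaHCO3, 15 µM hypoxanthine, 37 °C, 5% CO2. Compounds in DMSO (10mg/mL stock), two-fold serial dilutions. Infected erythrocytes added at 4% haematocrit, 1% parasitaemia, incubated 72 h. Lysis buffer with SYBR green added for 4 h in the dark at room temp. Fluorescence read at ex 485/em 535 nm. IC50 taken from parasite DNA content relative to controls.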

Data set [3] in a line: Cytotoxicity against african green monkey Vero C1008 cells incubated for 72 hrs by resazurin dye based fluorometric assay. The format is cell-based. Particulars: chlorocebus sabaeus. An outline of the steps: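 Vero (C1008) cells grown in MEM with 15% FBS, 37 °C, 5% CO2; trypsinized, seeded at 1 × 10^5 cells/mL and left to adhere overnight. Serial compound dilutions added for 72 h. Resazurin added, fluorescence read after 4 h; CC50 derived from viability.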
A general note: Resazurin is reduced to fluorescent resorufin, in cell work by metabolically active cells.

The subject of data set [4] is Human immunodeficiency virus. Put plainly: Inhibition of HIV reverse transcriptase activity at 100 ug/ml incubated at 37 degC for 1 hr by ELISA RT assay. The method in brief:
(§2)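 Colorimetric ELISA kit: template/primer with dNTPs (digoxigenin- and biotin-labelled dUTP) plus HIV-1 RT in lysis buffer, 60 µl total, 37 °C for 1 h; no-RT lysis buffer as negative control. Product captured on streptavidin plate 1 h at 37 °C, anti-DIG-POD (200 mU/mL) 1 h, ABTS substrate; OD 405 nm (reference 490 nm).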

Data set [5] concerns Plasmodium falciparum. As to the kind of experiment: Antimalarial activity against chloroquine resistant Plasmodium falciparum K1 infected in RBCs incubated for 72 hrs by SYBRgreen dye based fluorometric assay. The format is functional, organism-based. The conditions noted are these: K1, 72 h. The method in brief: as §1
Data set [6] in a line: Selectivity index, ratio of CC50 for african green monkey Vero C1008 cells to IC50 for chloroquine sensitive Plasmodium falciparum 3D7. Format: functional. An outline of the steps:
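SI = CC50 in Vero cells (resazurin, 72 h) divided by IC50 against P. falciparum 3D7. The IC50 came from a SYBR green assay: cultures in RPMI-1640 with 0.5% AlbuMaxII and 15 µM hypoxanthine, 4% haematocrit, 1% parasitaemia, two-fold dilutions, 72 h at 37 °C. Lysis with SYBR green for 4 h, read at ex 485/em 535 nm.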

In data set [7] the test system is Human immunodeficiency virus. Put plainly: Inhibition of HIV reverse transcriptase activity at 10 ug/ml incubated at 37 degC for 1 hr by ELISA RT assay. An outline of the steps: as §2

Molecules are shown by their SMILES. In brackets after ≈: the same amount, converted by molar mass.

What is called IC50 is the concentration needed to halve the response being measured. For orientation: CC50 means the concentration that lowers cell viability or growth by half. A word on the inhibition: it is how much of the control response was suppressed. Regarding `COc1ccc(C2C(C(=O)/C=C/c3ccc(Cl)cc3)=C(/C=C/c3ccc(Cl)cc3)N=C3SC=C(C)N32)cc1` (stereo unspecified), the entries for the “Ratio CC50/IC50” value in data set [1] and in data set [6] were 182.89 and 51.42, respectively. Moreover, the IC50 in data set [2] came out at 5.3 µg/mL (≈ 9.47 µM); in data set [5] it was 1.49 µg/mL (≈ 2.66 µM). In addition, in data set [3], the CC50 at 72 h stood at 273 µg/mL (≈ 487 µM). Besides, the inhibition in data set [4] is 50.9%; in data set [7] it was 31.2%.
In the case of `CC1=CSC2=NC(/C=C/c3ccc(Cl)cc3)=C(C(=O)/C=C/c3ccc(Cl)cc3)C(c3ccc(Cl)cc3)N12` (stereo unspecified), the results for the “Ratio CC50/IC50” value in data set [1] and in data set [6] were 515.05 and 363.57, respectively. For the same molecule, the IC50 in data set [2] was 0.85 µg/mL (≈ 1.51 µM); in data set [5], 0.6 µg/mL (≈ 1.06 µM). Also, the CC50 at 72 h in data set [3] came out at 309 µg/mL (≈ 548 µM). For the same molecule, the inhibition in data set [4] worked out at 11.4%; in data set [7], 10.6%.
Consider `CC1=CSC2=NC(/C=C/c3cccc(Cl)c3)=C(C(=O)/C=C/c3cccc(Cl)c3)C(c3ccc(Cl)cc3)N12` (stereo unspecified), for which the “Ratio CC50/IC50” value is greater than 417.5 in data set [1] and 141.02 in data set [6]. Moreover, the 50% inhibitory concentration (IC50) was 2.25 µg/mL (≈ 3.99 µM) in data set [2] and less than 0.76 µg/mL in data set [5]. The same molecule gave a CC50 at 72 h in data set [3] of 317 µg/mL (≈ 563 µM). Besides, the results for the inhibition in data set [4] and in data set [7] were 16.6% and 13.2%, respectively.
As to `CC1=CSC2=NC(/C=C/c3ccc(Cl)cc3)=C(C(=O)/C=C/c3ccc(Cl)cc3)C(c3ccccc3)N12` (stereo unspecified), the “Ratio CC50/IC50” value turned out to be 93.17 in data set [1] and 49.03 in data set [6]. Moreover, the IC50 in data set [2] is 5.15 µg/mL (≈ 9.73 µM); in data set [5], 2.71 µg/mL (≈ 5.12 µM). This molecule returned a CC50 at 72 h in data set [3] of 252 µg/mL (≈ 477 µM). Moreover, the inhibition in data set [4] worked out at 53.4%; in data set [7], 42.6%.
As to `CC1=CSC2=NC(/C=C/c3ccccc3)=C(C(=O)/C=C/c3ccccc3)C(c3ccc(Cl)cc3)N12` (stereo unspecified), the “Ratio CC50/IC50” value in data set [1] amounted to 1183.89; in data set [6], 639.3. The IC50 in data set [2] amounted to 0.5 µg/mL (≈ 1.01 µM); in data set [5], 0.27 µg/mL (≈ 0.545 µM). This molecule came in with a CC50 at 72 h in data set [3] of 320 µg/mL (≈ 646 µM). In addition, the inhibition in data set [4] came out at 30.6%; in data set [7] it was 23.6%.
As to `CC1=CSC2=NC(/C=C/c3ccc(Br)cc3)=C(C(=O)/C=C/c3ccc(Br)cc3)C(c3ccc(Cl)cc3)N12` (stereo unspecified), the “Ratio CC50/IC50” value in data set [1] was determined as 344.06; in data set [6], 330.51. In addition, the IC50 in data set [2] is 1.27 µg/mL (≈ 1.95 µM); in data set [5] it was 1.22 µg/mL (≈ 1.87 µM). Besides, the CC50 at 72 h in data set [3] turned out to be 420 µg/mL (≈ 643 µM). Moreover, the values for the inhibition in data set [4] and in data set [7] were 26.5% and 17.8%, respectively.
As to `CC1=CSC2=NC(/C=C/c3ccc(F)cc3)=C(C(=O)/C=C/c3ccc(F)cc3)C(c3ccccc3)N12` (stereo unspecified), the “Ratio CC50/IC50” value in data set [1] is recorded as 192.53; in data set [6], 114.22. In addition, the IC50 in data set [2] was found to be 2.68 µg/mL (≈ 5.4 µM); in data set [5], 1.59 µg/mL (≈ 3.2 µM). The molecule further showed a CC50 at 72 h in data set [3] of 306 µg/mL (≈ 616 µM). For the same molecule, the values for the inhibition in data set [4] and in data set [7] were 59.2% and 30%, respectively.
Take `CC1=CSC2=NC(/C=C/c3ccc(OCc4ccccc4)cc3)=C(C(=O)/C=C/c3ccc(OCc4ccccc4)cc3)C(c3ccccc3)N12` (stereo unspecified): the “Ratio CC50/IC50” value is listed as greater than 116.28 in data set [1] and greater than 20.39 in data set [6]. The IC50 was 24.5 µg/mL (≈ 36.4 µM) in data set [2] and 4.3 µg/mL (≈ 6.39 µM) in data set [5]. Also, the CC50 at 72 h in data set [3] is greater than 500 µg/mL. The inhibition in data set [4] was 56.3%; in data set [7], 47.7%.
In the case of `CC1=CSC2=NC(/C=C/c3ccccc3)=C(C(=O)/C=C/c3ccccc3)C(c3ccccc3)N12` (stereo unspecified), the “Ratio CC50/IC50” value in data set [1] is reported as 247.43; in data set [6] it was 342.93. The concentration for half-maximal inhibition (IC50) in data set [2] came out at 0.57 µg/mL (≈ 1.24 µM); in data set [5], 0.79 µg/mL (≈ 1.72 µM). In addition, the CC50 at 72 h in data set [3] was 195 µg/mL (≈ 424 µM). Also, the values for the inhibition in data set [4] and in data set [7] were 49.6% and 42.3%, respectively.
`CC1=CSC2=NC(/C=C/c3ccc(OCc4ccccc4)cc3)=C(C(=O)/C=C/c3ccc(OCc4ccccc4)cc3)C(c3ccc(Cl)cc3)N12` (stereo unspecified): the results for the “Ratio CC50/IC50” value in data set [1] and in data set [6] were greater than 25.56 and greater than 71.74, respectively. The IC50 turned out to be 6.97 µg/mL (≈ 9.85 µM) in data set [2] and 19.6 µg/mL (≈ 27.6 µM) in data set [5]. The CC50 at 72 h in data set [3] was greater than 500 µg/mL. Further, the inhibition came to 18.6% in data set [4] and 17.6% in data set [7].
Regarding `COc1ccc(/C=C/C(=O)C2=C(/C=C/c3ccc(OC)cc3)N=C3SC=C(C)N3C2c2ccccc2)cc1` (stereo unspecified), the “Ratio CC50/IC50” value is reported as greater than 471.31 in data set [1] and 163.56 in data set [6]. Also, the results for the IC50 in data set [2] and in data set [5] were 2.19 µg/mL (≈ 4.21 µM) and less than 0.76 µg/mL, respectively. The same molecule showed a CC50 at 72 h in data set [3] of 358 µg/mL (≈ 688 µM). Moreover, the results for the inhibition in data set [4] and in data set [7] were 32.7% and 40.6%, respectively.
`CC1=CSC2=NC(/C=C/c3ccccc3Cl)=C(C(=O)/C=C/c3ccccc3Cl)C(c3ccccc3)N12` (stereo unspecified): the “Ratio CC50/IC50” value is 572.25 in data set [1] and 367.88 in data set [6]. Also, the IC50 in data set [2] amounted to 0.56 µg/mL (≈ 1.06 µM); in data set [5] it was 0.36 µg/mL (≈ 0.68 µM). The CC50 at 72 h in data set [3] stood at 206 µg/mL (≈ 389 µM). The inhibition in data set [4] stood at 73.4%; in data set [7], 38.9%.
Regarding `COc1ccc(C2C(C(=O)/C=C/c3ccccc3)=C(/C=C/c3ccccc3)N=C3SC=C(C)N32)cc1` (stereo unspecified), the results for the “Ratio CC50/IC50” value in data set [1] and in data set [6] were 248.11 and 99.95, respectively. For the same molecule, the 50% inhibitory concentration (IC50) came out at 2.11 µg/mL (≈ 4.3 µM) in data set [2] and 0.85 µg/mL (≈ 1.73 µM) in data set [5]. Besides, the CC50 at 72 h in data set [3] amounted to 211 µg/mL (≈ 430 µM). Also, the inhibition was found to be 48.6% in data set [4] and 39.4% in data set [7].
